Results on one compound are retold here after ChEMBL document CHEMBL3784976 (J Med Chem, 2016).

Each structure is given as a SMILES string. Values after ≈ are worked out from the molar mass of the structure shown. Active and inactive are the calls of the source. The calls are words filed in the database; no cut-off is given here.

In general, EC50 refers to the concentration at which the effect is half-maximal. The AUC(0-inf) is the area under the concentration-time curve extrapolated to infinity. Read a low AUC(0-inf) as less exposure. Usually efflux ratio stands for the permeability from basolateral to apical divided by that in the opposite direction, in the common usage. Usually solubility stands for the dissolved amount per volume that the medium holds. Low readings indicate little dissolved substance, high ones much dissolved substance. What is called IC50 is the concentration needed to halve the response being measured.

Data set [1] has as its target D(2) dopamine receptor (Homo sapiens) (UniProt P14416). Kind of data set: Displacement of [3H]methyl-spiperone from human recombinant dopamine D2S receptor expressed in HEK293 cells assessed as remaining radioligand binding at 10 uM after 60 mins by scintillation counting method relative to control. In kind it is cell-based. On the technique in general: Loss of bound radioactivity is the signal in a displacement assay; it reports binding, not function.

For the next data set, the species on record is Homo sapiens. Briefly: Binding affinity to human delta 2-type opioid receptor assessed as remaining radioligand binding at 10 uM by radioligand displacement assay relative to control.
Data set [2] has as its target C-X-C chemokine receptor type 2 (Homo sapiens) (UniProt P25025). Briefly: Displacement of [125I]IL-8 from human recombinant CXCR2 expressed in HEK293 cells assessed as remaining radioligand binding at 10 uM after 60 mins by scintillation counting method relative to control. In kind it is cell-based.
In data set [3] the target is Sodium-dependent dopamine transporter (Homo sapiens) (UniProt Q01959). Kind of data set: Displacement of [3H]BTCP from human recombinant dopamine transporter expressed in CHO cells assessed as remaining radioligand binding at 10 uM after 120 mins by scintillation counting method relative to control. In kind it is cell-based.
Sodium-dependent dopamine transporter (Homo sapiens), sequence (Q01959 whole entry): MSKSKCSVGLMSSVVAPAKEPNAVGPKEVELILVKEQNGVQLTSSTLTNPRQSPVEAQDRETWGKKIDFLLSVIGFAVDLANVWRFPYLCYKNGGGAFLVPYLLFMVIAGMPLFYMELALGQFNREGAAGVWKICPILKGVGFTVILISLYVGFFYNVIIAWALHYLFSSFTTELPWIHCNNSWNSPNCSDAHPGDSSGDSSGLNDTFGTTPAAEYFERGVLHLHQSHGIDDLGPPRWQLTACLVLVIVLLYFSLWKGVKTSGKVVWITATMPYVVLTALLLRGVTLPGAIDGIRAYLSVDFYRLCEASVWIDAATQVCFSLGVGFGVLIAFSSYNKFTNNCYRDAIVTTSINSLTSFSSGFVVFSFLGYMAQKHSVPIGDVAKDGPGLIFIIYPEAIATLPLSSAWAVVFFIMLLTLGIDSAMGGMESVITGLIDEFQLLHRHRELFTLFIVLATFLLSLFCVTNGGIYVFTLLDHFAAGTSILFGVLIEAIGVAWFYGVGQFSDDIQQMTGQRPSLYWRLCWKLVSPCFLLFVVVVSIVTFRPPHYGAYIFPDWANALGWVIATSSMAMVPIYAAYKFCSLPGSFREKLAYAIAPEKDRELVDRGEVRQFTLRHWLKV
Data set [4] has as its target Urotensin-2 receptor (Homo sapiens) (UniProt Q9UKP6). Kind of data set: Displacement of [125I]urotensin-2 from human recombinant urotensin-2 receptor expressed in CHO cells assessed as remaining radioligand binding at 10 uM after 120 mins by scintillation counting method relative to control. In kind it is cell-based.
Data set [5] has as its target Mu-type opioid receptor (Homo sapiens) (UniProt P35372). Kind of data set: Displacement of [3H]DAMGO from human recombinant mu opioid receptor expressed in HEK293 cells assessed as remaining radioligand binding at 10 uM after 120 mins by scintillation counting method relative to control. In kind it is cell-based.
The species named for data set [6] is Rattus norvegicus. Briefly: Displacement of [3H]diltiazem from L-type calcium channel diltiazem binding site in rat cerebral cortex assessed as remaining radioligand binding at 10 uM after 120 mins by scintillation counting method relative to control. In kind it is tissue-based.
Data set [7] deals with Somatostatin receptor type 4 (Homo sapiens) (UniProt P31391). Briefly: Displacement of [125I]Tyr11-somatostatin-14 from human recombinant SST4 receptor expressed in CHO cells assessed as remaining radioligand binding at 10 uM after 120 mins by scintillation counting method relative to control. In kind it is cell-based.
Somatostatin receptor type 4 (Homo sapiens), sequence (P31391 whole entry): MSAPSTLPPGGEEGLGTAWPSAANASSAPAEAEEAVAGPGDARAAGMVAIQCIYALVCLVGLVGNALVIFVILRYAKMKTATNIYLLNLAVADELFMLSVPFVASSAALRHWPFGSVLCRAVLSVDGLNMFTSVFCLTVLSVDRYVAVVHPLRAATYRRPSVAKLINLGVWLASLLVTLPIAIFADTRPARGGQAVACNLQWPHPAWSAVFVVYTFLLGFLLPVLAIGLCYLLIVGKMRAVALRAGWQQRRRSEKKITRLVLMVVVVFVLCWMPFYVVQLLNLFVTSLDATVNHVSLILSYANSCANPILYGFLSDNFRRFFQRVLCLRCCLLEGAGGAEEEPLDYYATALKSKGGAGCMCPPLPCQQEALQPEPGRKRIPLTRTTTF
Data set [8] concerns the target T1, Transient receptor potential cation channel subfamily A member 1 (Rattus norvegicus, UniProt Q6RI86). Kind of data set: Agonist activity at rat TRPA1 expressed in tetracycline-inducible T-REx expression system transfected CHO cells by 45Ca2+ uptake assay. In kind it is cell-based.
Data set [9] can be described thus: AUC (infinity) in rat at 30 mg/kg, po. In kind it is ADME, organism-based. Set-up: dose 30 mg/kg, time infinity, route oral. To be noted: in vivo. In a few lines:
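Rat oral PK at 30 mg/kg (10 mg/kg for one analogue) in 1% Tween 80/2% HPMC/97% water with methanesulfonic acid, pH 2.2.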

The test system of the next data set is MDR1 (human). Briefly: Efflux ratio of apparent permeability from basolateral to apical side over apical to basolateral side in MDCK cells expressing human MDR1 after 120 mins by LC-MS/MS analysis. In kind it is ADME, cell-based, Canis lupus familiaris. To be noted: dog. In a few lines: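 Efflux ratio taken as Papp B→A / Papp A→B, measured in MDR1-transfected MDCK cells against MDCK vector-control cells.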

Data set [10] can be described thus: Solubility of compound in simulated intestinal fluid. In kind it is ADME.
Data set [11] deals with Transient receptor potential cation channel subfamily V member 4 (Homo sapiens) (UniProt Q9HBA0). Briefly: Antagonist activity at human TRPV4 expressed in tetracycline-inducible T-REx expression system transfected CHO cells assessed as inhibition of 4alpha-PDD-induced Ca2+ influx up to 10 uM preincubated for 2.5 mins followed by 4alpha-PDD addition measured for 1 min by luminescence assay. In kind it is cell-based.
Transient receptor potential cation channel subfamily V member 4 (Homo sapiens), sequence (Q9HBA0 whole entry): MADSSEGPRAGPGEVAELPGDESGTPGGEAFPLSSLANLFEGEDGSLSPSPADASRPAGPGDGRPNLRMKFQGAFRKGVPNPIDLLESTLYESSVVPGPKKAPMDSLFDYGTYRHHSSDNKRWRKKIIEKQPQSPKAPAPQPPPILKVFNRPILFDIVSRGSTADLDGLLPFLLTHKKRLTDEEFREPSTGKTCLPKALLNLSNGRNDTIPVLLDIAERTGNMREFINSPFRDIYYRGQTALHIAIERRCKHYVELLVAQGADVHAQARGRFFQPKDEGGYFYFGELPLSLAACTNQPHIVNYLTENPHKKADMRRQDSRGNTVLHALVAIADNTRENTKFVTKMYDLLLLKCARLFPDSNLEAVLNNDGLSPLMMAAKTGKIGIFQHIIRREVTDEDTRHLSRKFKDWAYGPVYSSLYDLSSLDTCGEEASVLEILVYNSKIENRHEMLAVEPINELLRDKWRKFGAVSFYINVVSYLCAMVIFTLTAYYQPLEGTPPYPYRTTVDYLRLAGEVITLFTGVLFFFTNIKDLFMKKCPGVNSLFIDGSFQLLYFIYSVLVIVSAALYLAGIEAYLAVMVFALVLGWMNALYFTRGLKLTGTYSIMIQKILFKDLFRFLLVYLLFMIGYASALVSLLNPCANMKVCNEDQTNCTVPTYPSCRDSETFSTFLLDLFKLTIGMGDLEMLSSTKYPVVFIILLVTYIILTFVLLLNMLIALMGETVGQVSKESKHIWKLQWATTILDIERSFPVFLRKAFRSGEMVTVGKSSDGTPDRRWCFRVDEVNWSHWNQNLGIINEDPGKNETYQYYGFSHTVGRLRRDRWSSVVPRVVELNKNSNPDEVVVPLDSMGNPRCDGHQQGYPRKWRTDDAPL

Data set [12] addresses T1, Transient receptor potential cation channel subfamily A member 1. Kind of data set: Antagonist activity at rat TRPA1 expressed in tetracycline-inducible T-REx expression system transfected CHO cells assessed as inhibition of methylglyoxal-induced 45Ca2+ uptake preincubated for 10 mins followed by methylglyoxal addition measured after 3 mins by TopCount microplate scintillator counting method. In kind it is cell-based. In a few lines:
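Compound given 10 min at RT in HBSS/1 mM HEPES/0.1 mg/mL BSA, final 2.0 nM–40 μM (1:3 steps); then methylglyoxal (final 2.74 mM) plus 45Ca2+ (final 10 μCi/mL) in Ham's F-12/15 mM HEPES/0.1% BSA, 3 min at RT. Cells washed three times, then scintillation counted. MG uptake = 100%, no-agonist buffer = 0%. Four-parameter fit gives IC50.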

Data set [13] has the same target. Briefly: Antagonist activity at rat TRPA1 expressed in tetracycline-inducible T-REx expression system transfected CHO cells assessed as inhibition of hypo osmolarity buffer-induced 45Ca2+ uptake preincubated for 10 mins followed by hypo osmolarity buffer addition measured after 3 mins by TopCount microplate scintillator counting method. In kind it is cell-based. Summed up:
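Compound given 10 min at RT in Ham's F12/15 mM HEPES/0.1% BSA, final 2.0 nM–40 μM (1:3 steps); then hypo-osmolar buffer (final 100 mOsmol) with 45Ca2+ (final 10 μCi/mL), 3 min at RT. Cells washed three times in PBS/0.1 mg/mL BSA, then scintillation counted. Hypotonic uptake = 100%, 300 mOsmol/L buffer = 0%. POC fitted to a four-parameter curve for IC50.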

In data set [14] the test system is Plasma. Briefly: Unbound plasma concentration in Harlan Sprague-Dawley rat model of AITC-induced flinching at 1 mg/kg, po at 1 hr. To be noted: in vivo. In kind it is ADME, organism-based. In a few lines:
(§1)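 Rats were given vehicle (2% HPMC/1% Tween-80) or compound orally at 1, 3, 10 or 30 mg/kg. After 1 h, 0.1% AITC was injected into one left ventral hind paw, and nocifensive flinching was recorded over the first minute. Unbound plasma concentration was measured at 1 h, n = 8 per dose. In vivo IC50/IC90 came from the exposure–response relationship across individual animals.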

The subject of data set [15] is Plasma. Kind of data set: Unbound plasma concentration in Harlan Sprague-Dawley rat model of AITC-induced flinching at 3 mg/kg, po at 1 hr. In kind it is ADME, organism-based. To be noted: in vivo. Summed up:
as §1

The nature of data set [16]: Ratio of unbound plasma concentration in Harlan Sprague-Dawley rat model of AITC-induced flinching at 30 mg/kg, po to IC50 for rat TRPA1 expressed in tetracycline-inducible T-REx expression system transfected CHO cells by 45Ca2+ uptake assay. To be noted: in vivo. In kind it is ADME, organism-based. In a few lines:
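Rats dosed orally at 1, 3, 10 or 30 mg/kg in 2% HPMC/1% Tween-80 vehicle. After 1 h, unbound plasma concentration measured (n = 8 per dose), intraplantar AITC (0.1%) given and flinching scored over the first minute. Unbound concentration divided by in vitro rat TRPA1 45Ca2+ IC50.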

The subject of data set [17] is Rattus norvegicus. Briefly: In vivo inhibition of TRPA1 in Harlan Sprague-Dawley rat model of AITC-induced flinching assessed as unbound plasma concentration based IC50. In kind it is functional, organism-based. In a few lines: as §1
Data set [18] addresses 5-hydroxytryptamine receptor 5A (Homo sapiens) (UniProt P47898). Kind of data set: Displacement of [3H]LSD from human recombinant 5HT5A receptor expressed in HEK293 cells assessed as remaining radioligand binding at 10 uM after 120 mins by scintillation counting method relative to control. In kind it is cell-based.
The species entered for a further data set is Cavia porcellus. Kind of data set: Displacement of [3H]NBTI from adenosine transporter in guinea pig cerebral cortex assessed as remaining radioligand binding at 10 uM after 30 mins by scintillation counting method relative to control. In kind it is tissue-based.
Data set [19] deals with 5-hydroxytryptamine receptor 6 (Homo sapiens) (UniProt P50406). Kind of data set: Displacement of [3H]LSD from human recombinant 5HT6 receptor expressed in CHO cells assessed as remaining radioligand binding at 10 uM after 120 mins by scintillation counting method relative to control. In kind it is cell-based.

T1 sequence (Q6RI86 whole entry): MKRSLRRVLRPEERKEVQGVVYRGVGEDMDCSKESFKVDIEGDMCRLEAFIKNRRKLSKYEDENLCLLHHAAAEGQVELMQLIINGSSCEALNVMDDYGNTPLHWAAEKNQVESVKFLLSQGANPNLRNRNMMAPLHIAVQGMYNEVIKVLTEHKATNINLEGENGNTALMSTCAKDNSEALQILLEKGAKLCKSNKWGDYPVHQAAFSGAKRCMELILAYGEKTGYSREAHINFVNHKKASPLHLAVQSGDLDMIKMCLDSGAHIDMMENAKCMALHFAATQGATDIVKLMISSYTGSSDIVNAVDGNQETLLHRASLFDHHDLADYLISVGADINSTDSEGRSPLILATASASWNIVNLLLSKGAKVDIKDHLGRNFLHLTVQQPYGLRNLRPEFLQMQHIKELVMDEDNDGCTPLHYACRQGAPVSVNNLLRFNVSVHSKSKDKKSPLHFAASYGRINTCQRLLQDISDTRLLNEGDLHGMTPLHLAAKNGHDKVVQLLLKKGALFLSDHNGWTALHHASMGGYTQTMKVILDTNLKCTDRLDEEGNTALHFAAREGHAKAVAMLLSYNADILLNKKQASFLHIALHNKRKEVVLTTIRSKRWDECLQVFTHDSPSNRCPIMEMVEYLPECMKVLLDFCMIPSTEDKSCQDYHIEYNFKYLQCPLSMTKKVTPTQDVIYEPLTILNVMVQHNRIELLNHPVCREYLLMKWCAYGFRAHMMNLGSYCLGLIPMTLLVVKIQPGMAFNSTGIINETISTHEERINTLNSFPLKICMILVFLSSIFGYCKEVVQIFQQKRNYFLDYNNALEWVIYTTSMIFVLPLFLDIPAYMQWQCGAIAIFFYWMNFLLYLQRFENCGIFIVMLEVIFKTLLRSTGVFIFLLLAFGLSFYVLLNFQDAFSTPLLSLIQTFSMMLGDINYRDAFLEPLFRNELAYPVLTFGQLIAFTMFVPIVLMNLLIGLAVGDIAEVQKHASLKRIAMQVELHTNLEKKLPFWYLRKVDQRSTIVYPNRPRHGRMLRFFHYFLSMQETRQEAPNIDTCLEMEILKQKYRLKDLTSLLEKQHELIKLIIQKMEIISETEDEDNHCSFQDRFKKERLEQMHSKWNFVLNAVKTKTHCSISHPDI
Mu-type opioid receptor (Homo sapiens), sequence (P35372 whole entry): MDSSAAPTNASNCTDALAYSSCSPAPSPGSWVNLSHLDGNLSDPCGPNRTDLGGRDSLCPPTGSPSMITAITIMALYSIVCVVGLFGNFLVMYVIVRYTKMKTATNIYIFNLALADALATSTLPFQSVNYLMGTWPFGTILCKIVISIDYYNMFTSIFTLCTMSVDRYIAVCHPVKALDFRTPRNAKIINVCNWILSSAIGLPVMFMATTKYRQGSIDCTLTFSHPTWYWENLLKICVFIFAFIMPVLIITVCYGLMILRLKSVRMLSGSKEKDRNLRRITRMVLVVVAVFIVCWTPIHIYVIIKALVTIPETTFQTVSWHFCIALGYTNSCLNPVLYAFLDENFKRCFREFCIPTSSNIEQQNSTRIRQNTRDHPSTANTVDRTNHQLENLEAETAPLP
C-X-C chemokine receptor type 2 (Homo sapiens), sequence (P25025 whole entry): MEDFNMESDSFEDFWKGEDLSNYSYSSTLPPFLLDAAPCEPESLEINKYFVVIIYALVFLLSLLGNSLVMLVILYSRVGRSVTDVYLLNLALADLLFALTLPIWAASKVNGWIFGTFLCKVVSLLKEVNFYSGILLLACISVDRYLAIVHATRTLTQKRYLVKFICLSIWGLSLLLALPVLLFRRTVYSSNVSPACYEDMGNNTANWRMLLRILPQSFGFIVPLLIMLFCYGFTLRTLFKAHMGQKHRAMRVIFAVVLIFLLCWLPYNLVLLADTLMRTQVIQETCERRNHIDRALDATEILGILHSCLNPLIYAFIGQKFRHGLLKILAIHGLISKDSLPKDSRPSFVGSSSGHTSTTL
Urotensin-2 receptor (Homo sapiens), sequence (Q9UKP6 whole entry): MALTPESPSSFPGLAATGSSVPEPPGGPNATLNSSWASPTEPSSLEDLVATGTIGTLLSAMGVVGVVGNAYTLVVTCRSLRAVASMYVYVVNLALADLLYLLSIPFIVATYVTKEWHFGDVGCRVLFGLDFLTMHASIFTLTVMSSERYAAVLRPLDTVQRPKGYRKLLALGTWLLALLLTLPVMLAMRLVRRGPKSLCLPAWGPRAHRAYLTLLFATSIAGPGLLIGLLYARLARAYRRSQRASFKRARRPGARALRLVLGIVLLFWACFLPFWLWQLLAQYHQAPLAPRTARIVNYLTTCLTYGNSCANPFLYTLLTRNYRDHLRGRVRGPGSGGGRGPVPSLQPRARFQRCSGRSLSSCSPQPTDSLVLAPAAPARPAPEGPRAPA
5-hydroxytryptamine receptor 5A (Homo sapiens), sequence (P47898 whole entry): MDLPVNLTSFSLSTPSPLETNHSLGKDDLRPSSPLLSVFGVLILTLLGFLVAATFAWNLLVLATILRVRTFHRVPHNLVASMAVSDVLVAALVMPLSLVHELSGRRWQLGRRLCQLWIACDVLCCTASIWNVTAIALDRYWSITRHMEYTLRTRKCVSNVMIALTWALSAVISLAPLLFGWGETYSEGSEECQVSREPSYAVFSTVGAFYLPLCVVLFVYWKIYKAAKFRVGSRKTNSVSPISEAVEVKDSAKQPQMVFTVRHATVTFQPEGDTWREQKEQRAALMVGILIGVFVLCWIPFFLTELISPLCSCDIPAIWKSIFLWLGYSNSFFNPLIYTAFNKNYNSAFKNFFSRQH
D(2) dopamine receptor (Homo sapiens), sequence (P14416 whole entry): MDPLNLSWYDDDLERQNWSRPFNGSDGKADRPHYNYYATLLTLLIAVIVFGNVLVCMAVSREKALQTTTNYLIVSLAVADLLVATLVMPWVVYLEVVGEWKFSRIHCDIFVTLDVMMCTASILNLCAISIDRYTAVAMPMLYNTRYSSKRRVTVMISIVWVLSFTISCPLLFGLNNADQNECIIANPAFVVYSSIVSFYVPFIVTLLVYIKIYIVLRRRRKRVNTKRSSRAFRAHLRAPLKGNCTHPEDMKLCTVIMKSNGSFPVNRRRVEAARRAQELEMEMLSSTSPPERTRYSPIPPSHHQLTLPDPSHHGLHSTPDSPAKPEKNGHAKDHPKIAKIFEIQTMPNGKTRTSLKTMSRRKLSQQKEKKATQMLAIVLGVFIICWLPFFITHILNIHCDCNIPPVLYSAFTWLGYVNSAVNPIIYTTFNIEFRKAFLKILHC

As to `Cn1cnc2ncn(Cc3nc(CCc4ccc(Cl)cc4)no3)c(=O)c21`, the Activity (in data set [1]; in the data set filed under Homo sapiens; in data set [2]; in [3]; in data set [4]; in data set [5]) was greater than 77% throughout. The Activity (in the data set filed under Rattus norvegicus [6]; in [7]; in data set [18]; in the data set filed under Cavia porcellus; in data set [19]) was greater than 77% each time. Besides, the EC50 in data set [8] is greater than 40000 nM. In [9], the AUC(0-inf) amounted to 19.8 µM·h. In the data set on MDR1 (human), the efflux ratio at 2 h amounted to 1.3. In addition, in [10], the concentration in solution (solubility) was 248 µM (≈ 92 µg/mL). The inhibition result in data set [11] is “inactive”. For the same compound, the IC50 in [12] was determined as 19 nM; in [13] it was 10 nM; in the data set with Rattus norvegicus [17] it was 350 nM. The entries for the “Cp(f)” value with Plasma [14] and with Plasma [15] were 51 nM and 190 nM, respectively. The Ratio in [16] amounted to 30.3.
